Active and inactive are the calls of the source. The calls are words filed in the database; no cut-off is given here.
Columns and labels:
[1] = molecular target: Histone-lysine N-methyltransferase EZH2 (Homo sapiens, UniProt Q15910); assay type: cell-based, Sf9
[2] = molecular target: T1, Protein cereblon/Histone-lysine N-methyltransferase EZH2 (Homo sapiens) (UniProt Q15910+Q96SW2); assay: PROTAC activity at CRBN E3 ligase/EZH2 in PRC2 complex in human WSUDLCL2 cells assessed as reduction in H3K27me3 level at 1 uM incubated for 48 hrs by Western blot analysis; assay type: cell-based
Method in brief: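 WSU-DLCL-2 cells treated 48 h (1 μM for the single-concentration screen), lysed; SDS-PAGE, nitrocellulose transfer, 5% milk block, primary antibody 4 °C overnight, chemiluminescence. Bands quantified by densitometry, normalized to GAPDH, expressed relative to DMSO-treated cells; mean ± SD of three independent experiments, t-test.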

MDA-MB-468 [3] = assay: Downregulation of CHEK1 mRNA expression in human MDA-MB-468 cells at 10 uM incubated for 48 hrs by qRT-PCR analysis; assay type: functional, cell-based
Method in brief: (§1)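 Cells treated 48 h. Total RNA extracted with Trizol, reverse-transcribed, and SYBR RT-qPCR run: 95 °C 30 s, then 40 cycles of 95 °C 6 s and 60 °C 20 s. mRNA normalized to the DMSO-treated group. Mean SD of three independent experiments, t-test versus DMSO.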

NCI-H1299 [4] = assay: Downregulation of TACC3 mRNA expression in human NCI-H1299 cells at 10 uM incubated for 48 hrs by qRT-PCR analysis; assay type: functional, cell-based
Method in brief: as §1

A549 [5] = assay: Antiproliferative activity against human A549 cells harboring SWI/SNF mutant assessed as inhibition of cell growth at 10 uM treated for 9 days by optical microscopic analysis; assay type: functional, cell-based; details: time 9.0 day
Method in brief: (§2)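 Cells seeded at 5 × 10³ per well, grown 24 h, then exposed to compound at 10 μM for 9 days with medium refreshed. Cells were photographed and counted on days 1, 3, 5, 7 and 9. For lines 1-2, EZH2-targeting or control shRNA was induced in the cells. Mean SD of three independent experiments; t-test against control.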

MDA-MB-468 [6] = assay: Downregulation of CENPK mRNA expression in human MDA-MB-468 cells at 10 uM incubated for 48 hrs by qRT-PCR analysis; assay type: functional, cell-based
Method in brief: as §1

A549 [7] = assay: Downregulation of CENPK mRNA expression in human A549 cells at 10 uM incubated for 48 hrs by qRT-PCR analysis; assay type: functional, cell-based
Method in brief: as §1

A549 [8] = assay: Downregulation of TACC3 mRNA expression in human A549 cells at 10 uM incubated for 48 hrs by qRT-PCR analysis; assay type: functional, cell-based
Method in brief: as §1

MDA-MB-468 [9] = assay: Downregulation of TACC3 mRNA expression in human MDA-MB-468 cells at 10 uM incubated for 48 hrs by qRT-PCR analysis; assay type: functional, cell-based
Method in brief: as §1

A549 [10] = assay: Downregulation of CEP76 mRNA expression in human A549 cells at 10 uM incubated for 48 hrs by qRT-PCR analysis; assay type: functional, cell-based
Method in brief: as §1

NCI-H1299 [11] = assay: Downregulation of CHEK1 mRNA expression in human NCI-H1299 cells at 10 uM incubated for 48 hrs by qRT-PCR analysis; assay type: functional, cell-based
Method in brief: as §1

A549 [12] = assay: Downregulation of CHEK1 mRNA expression in human A549 cells at 10 uM incubated for 48 hrs by qRT-PCR analysis; assay type: functional, cell-based
Method in brief: as §1

A549 [13] = assay: Downregulation of ARL6IP mRNA expression in human A549 cells at 10 uM incubated for 48 hrs by qRT-PCR analysis; assay type: functional, cell-based
Method in brief: as §1

NCI-H1299 [14] = assay: Downregulation of CENPK mRNA expression in human NCI-H1299 cells at 10 uM incubated for 48 hrs by qRT-PCR analysis; assay type: functional, cell-based
Method in brief: as §1

NCI-H1299 [15] = assay: Downregulation of CEP76 mRNA expression in human NCI-H1299 cells at 10 uM incubated for 48 hrs by qRT-PCR analysis; assay type: functional, cell-based
Method in brief: as §1

MDA-MB-468 [16] = assay: Downregulation of ARL6IP mRNA expression in human MDA-MB-468 cells at 10 uM incubated for 48 hrs by qRT-PCR analysis; assay type: functional, cell-based
Method in brief: as §1

A549 [17] = assay: Downregulation of […] mRNA expression in human A549 cells at 10 uM incubated for 48 hrs by qRT-PCR analysis; assay type: functional, cell-based
Method in brief: as §1

NCI-H1299 [18] = assay: Antiproliferative activity against human NCI-H1299 cells harboring SWI/SNF mutant assessed as inhibition of cell growth at 10 uM treated for 9 days by optical microscopic analysis; assay type: functional, cell-based; details: time 9.0 day
Method in brief: as §2

NCI-H1299 [19] = assay: Downregulation of […] mRNA expression in human NCI-H1299 cells at 10 uM incubated for 48 hrs by qRT-PCR analysis; assay type: functional, cell-based
Method in brief: as §1

MDA-MB-468 [20] = assay: Downregulation of […] mRNA expression in human MDA-MB-468 cells at 10 uM incubated for 48 hrs by qRT-PCR analysis; assay type: functional, cell-based
Method in brief: as §1

NCI-H1299 [21] = assay: Downregulation of ARL6IP mRNA expression in human NCI-H1299 cells at 10 uM incubated for 48 hrs by qRT-PCR analysis; assay type: functional, cell-based
Method in brief: as §1

WSUDLCL2 = assay: Antiproliferative activity against human WSUDLCL2 cells harboring EZH2-Y641F mutant assessed as inhibition of cell growth at 10 uM incubated for 9 days by optical microscopic analysis; assay type: functional, cell-based; details: time 9.0 day
Method in brief: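 WSU-DLCL-2 cells seeded at 5 × 10³ per well, incubated 24 h, then exposed to 10 μM compound for 9 days with medium refreshed. Cells photographed and counted on days 1, 3, 5, 7 and 9. Mean SD of three independent experiments, t-test versus DMSO.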

MDA-MB-468 [22] = assay: Downregulation of CEP76 mRNA expression in human MDA-MB-468 cells at 10 uM incubated for 48 hrs by qRT-PCR analysis; assay type: functional, cell-based
Method in brief: as §1

[23] = molecular target: T1, Protein cereblon/Histone-lysine N-methyltransferase EZH2 (Homo sapiens); assay: PROTAC activity at CRBN E3 ligase/EZH2 in PRC2 complex in human WSUDLCL2 cells assessed as reduction in EED level at 2.5 uM measured after 48 hrs by Western blot analysis; assay type: cell-based
Method in brief: (§3)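 WSU-DLCL-2 cells exposed 48 h to PROTAC or control analogues at 2.5 μM, with thalidomide and EPZ6438 at 10 μM; PRC2 subunit levels then read by western blot.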

NCI-H1299 [24] = assay: Antiproliferative activity against EZH2-knockdown human NCI-H1299 cells assessed as inhibition of cell growth at 10 uM treated for 9 days by optical microscopic analysis; assay type: functional, cell-based; details: time 9.0 day
Method in brief: as §2

[25] = molecular target: T1, Protein cereblon/Histone-lysine N-methyltransferase EZH2 (Homo sapiens); assay: PROTAC activity at CRBN E3 ligase/EZH2 in PRC2 complex in human WSUDLCL2 cells assessed as reduction in EZH2 level at 2.5 uM measured after 48 hrs by Western blot analysis; assay type: cell-based
Method in brief: as §3

[26] = molecular target: T1, Protein cereblon/Histone-lysine N-methyltransferase EZH2 (Homo sapiens); assay: PROTAC activity at CRBN E3 ligase/EZH2 in PRC2 complex in human WSUDLCL2 cells assessed as reduction in RbAp48 level at 2.5 uM measured after 48 hrs by Western blot analysis; assay type: cell-based
Method in brief: as §3

[27] = molecular target: T1, Protein cereblon/Histone-lysine N-methyltransferase EZH2 (Homo sapiens); assay: PROTAC activity at CRBN E3 ligase/EZH2 in PRC2 complex in human WSUDLCL2 cells assessed as reduction in SUZ12 level at 2.5 uM measured after 48 hrs by Western blot analysis; assay type: cell-based
Method in brief: as §3

A549 [28] = assay: Antiproliferative activity against EZH2-knockdown human A549 cells assessed as inhibition of cell growth at 10 uM treated for 9 days by optical microscopic analysis; assay type: functional, cell-based; details: time 9.0 day
Method in brief: as §2

Sequence of Histone-lysine N-methyltransferase EZH2 (Q15910 whole entry): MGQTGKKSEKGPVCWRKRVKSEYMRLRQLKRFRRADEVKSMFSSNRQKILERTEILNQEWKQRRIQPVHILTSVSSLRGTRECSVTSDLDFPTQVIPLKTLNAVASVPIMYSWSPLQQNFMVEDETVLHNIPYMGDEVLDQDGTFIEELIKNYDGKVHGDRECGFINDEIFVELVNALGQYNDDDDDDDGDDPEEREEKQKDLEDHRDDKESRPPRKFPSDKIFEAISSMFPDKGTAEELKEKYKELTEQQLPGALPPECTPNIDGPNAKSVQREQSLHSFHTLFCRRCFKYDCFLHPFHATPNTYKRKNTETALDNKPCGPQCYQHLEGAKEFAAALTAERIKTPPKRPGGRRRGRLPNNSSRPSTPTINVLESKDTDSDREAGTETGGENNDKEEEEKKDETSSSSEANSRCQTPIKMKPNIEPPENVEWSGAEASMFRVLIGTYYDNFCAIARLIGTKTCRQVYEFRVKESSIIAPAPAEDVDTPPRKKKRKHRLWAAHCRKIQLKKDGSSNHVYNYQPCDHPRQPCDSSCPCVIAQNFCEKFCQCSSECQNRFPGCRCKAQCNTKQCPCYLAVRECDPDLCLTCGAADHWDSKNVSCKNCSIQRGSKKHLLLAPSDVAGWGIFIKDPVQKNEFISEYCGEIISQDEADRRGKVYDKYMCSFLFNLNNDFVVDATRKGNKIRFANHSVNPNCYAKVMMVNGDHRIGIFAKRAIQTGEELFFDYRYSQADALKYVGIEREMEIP
T1 sequence (Q15910 whole entry, looked up): as the sequence (Q15910 whole entry) above
T1 sequence (Q96SW2 whole entry, looked up): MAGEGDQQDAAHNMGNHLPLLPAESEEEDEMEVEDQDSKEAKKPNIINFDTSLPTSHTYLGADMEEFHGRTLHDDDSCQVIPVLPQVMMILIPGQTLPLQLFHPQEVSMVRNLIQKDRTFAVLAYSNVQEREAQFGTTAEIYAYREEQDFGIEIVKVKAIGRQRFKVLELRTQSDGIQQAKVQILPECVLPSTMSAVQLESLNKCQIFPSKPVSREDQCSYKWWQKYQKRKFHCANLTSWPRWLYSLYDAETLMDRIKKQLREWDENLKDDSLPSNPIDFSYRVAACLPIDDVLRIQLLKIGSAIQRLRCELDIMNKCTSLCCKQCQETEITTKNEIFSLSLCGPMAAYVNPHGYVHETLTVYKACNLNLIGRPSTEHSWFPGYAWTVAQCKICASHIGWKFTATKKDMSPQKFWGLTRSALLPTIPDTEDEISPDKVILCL

CCN(c1cc(-c2ccc(CN3CCN(CCCCCCCCCOc4cccc5c4C(=O)N(C4CCC(=O)NC4=O)C5=O)CC3)cc2)cc(C(=O)NCc2c(C)cc(C)[nH]c2=O)c1C)C1CCOCC1 (centres undefined)
IC50 [1]: 15 nM | Activity [2]: Active

CCN(c1cc(-c2ccc(CN3CCOCC3)cc2)cc(C(=O)NCc2c(C)cc(C)[nH]c2=O)c1C)C1CCOCC1
Activity (MDA-MB-468 [3]): inactive | Activity (NCI-H1299 [4]): inactive | Activity (A549 [5]): inactive | Activity (MDA-MB-468 [6]): inactive | Activity (A549 [7]): inactive | Activity (A549 [8]): inactive | Activity (MDA-MB-468 [9]): inactive | Activity (A549 [10]): inactive | Activity (NCI-H1299 [11]): inactive | Activity (A549 [12]): inactive | Activity (A549 [13]): inactive | Activity (NCI-H1299 [14]): inactive | Activity (NCI-H1299 [15]): inactive | Activity (MDA-MB-468 [16]): inactive | Activity (A549 [17]): inactive | Activity (NCI-H1299 [18]): inactive | Activity (NCI-H1299 [19]): inactive | Activity (MDA-MB-468 [20]): inactive | Activity (NCI-H1299 [21]): inactive | Activity (WSUDLCL2): Active | Activity (MDA-MB-468 [22]): inactive

CCN(c1cc(-c2ccc(CN3CCN(CCCCCOc4cccc5c4C(=O)N(C4CCC(=O)NC4=O)C5=O)CC3)cc2)cc(C(=O)NCc2c(C)cc(C)[nH]c2=O)c1C)C1CCOCC1 (centres undefined)
IC50 [1]: 4.5 nM

CC[C@H](C)n1cc(C)c2c(C(=O)NCc3c(C)cc(C)[nH]c3=O)cc(-c3ccc(N4CCN(CCCCCCCOc5cccc6c5C(=O)N(C5CCC(=O)NC5=O)C6=O)CC4)nc3)cc21 (some centres undefined)
IC50 [1]: 6.3 nM

CCN(c1cc(-c2ccc(CN3CCN(CCCCCCCOc4cccc5c4C(=O)N(C4CCC(=O)N(C)C4=O)C5=O)CC3)cc2)cc(C(=O)NCc2c(C)cc(C)[nH]c2=O)c1C)C1CCOCC1 (centres undefined)
Activity [23]: inactive | IC50 [1]: 1.93 nM | Activity (NCI-H1299 [24]): inactive | Activity [25]: inactive | Activity [26]: inactive | Activity [27]: inactive | Activity (A549 [28]): inactive

CCN(c1cc(-c2ccc(CN3CCN(CCCCCCCOc4cccc5c4C(=O)N(C4CCC(=O)NC4=O)C5=O)CC3)cc2)cc(C(=O)NCc2c(C)cc(C)n(C)c2=O)c1C)C1CCOCC1 (centres undefined)
Activity [23]: inactive | IC50 [1]: 23.3 nM | Activity [25]: inactive | Activity [26]: inactive | Activity [27]: inactive

CCN(c1cc(-c2ccc(CN3CCN(CCCCCCCCCCCCOc4cccc5c4C(=O)N(C4CCC(=O)NC4=O)C5=O)CC3)cc2)cc(C(=O)NCc2c(C)cc(C)[nH]c2=O)c1C)C1CCOCC1 (centres undefined)
IC50 [1]: 53 nM

CC[C@H](C)n1cc(C)c2c(C(=O)NCc3c(C)cc(C)[nH]c3=O)cc(-c3ccc(N4CCN(CCCCCCCCCCCOc5cccc6c5C(=O)N(C5CCC(=O)NC5=O)C6=O)CC4)nc3)cc21 (some centres undefined)
IC50 [1]: 165 nM | Activity [2]: Active

CC[C@H](C)n1cc(C)c2c(C(=O)NCc3c(C)cc(C)[nH]c3=O)cc(-c3ccc(N4CCN(CCCCCCCCCCOc5cccc6c5C(=O)N(C5CCC(=O)NC5=O)C6=O)CC4)nc3)cc21 (some centres undefined)
IC50 [1]: 144 nM | Activity [2]: Active

CCN(c1cc(-c2ccc(CN3CCN(CCCCOc4cccc5c4C(=O)N(C4CCC(=O)NC4=O)C5=O)CC3)cc2)cc(C(=O)NCc2c(C)cc(C)[nH]c2=O)c1C)C1CCOCC1 (centres undefined)
IC50 [1]: 3.7 nM | Activity [2]: Active
